Test results reported in ChEMBL document CHEMBL4007420, “Structural Optimization and Pharmacological Evaluation of Inhibitors Targeting Dual-Specificity Tyrosine Phosphorylation-Regulated Kinases (DYRK) and CDC-like kinases (CLK) in Glioblastoma” (J Med Chem, 2017).
Activity calls are given as the source filed them. No cut-off for these calls is given here.

Key:
[1] = Cytotoxicity against patient-derived RN1 cells assessed as reduction in cell viability after 3 days by Alamar blue assay; type: functional, cell-based; conditions: Homo sapiens, RN1, 72 h
Summary of the method: (§1)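 The patient-derived glioblastoma lines were grown as stem cells under defined conditions to keep the phenotype and genotype of the resected tumours. Viability after treatment was read with Alamar blue.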

[2] = test system: U-251; experiment: Antimigratory activity in human U251 cells at 5 uM measured up to 20 hrs by wound scratch assay; type: functional; conditions: U-251, 20 h
Summary of the method: (§2)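 Wound-healing migration assay: cell movement across the wound is measured as velocity (µm/h). Compounds were tested at 0, 1.0, 5.0 and 10.0 µM. Values are mean ± SEM of 3 independent experiments.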

[3] = test system: U-251; experiment: Antiinvasive activity in human U251 cells measured up to 20 hrs by matrigel assay; type: functional, cell-based
[4] = molecular target: Dual specificity protein kinase CLK1 (Homo sapiens, UniProt P49759); experiment: Inhibition of CLK1 (unknown origin) using KKGRSRSRSRSRSR as substrate after 40 mins in presence of [gamma-33P]ATP by microbeta scintillation counting
Chain of Dual specificity protein kinase CLK1 (P49759 whole entry): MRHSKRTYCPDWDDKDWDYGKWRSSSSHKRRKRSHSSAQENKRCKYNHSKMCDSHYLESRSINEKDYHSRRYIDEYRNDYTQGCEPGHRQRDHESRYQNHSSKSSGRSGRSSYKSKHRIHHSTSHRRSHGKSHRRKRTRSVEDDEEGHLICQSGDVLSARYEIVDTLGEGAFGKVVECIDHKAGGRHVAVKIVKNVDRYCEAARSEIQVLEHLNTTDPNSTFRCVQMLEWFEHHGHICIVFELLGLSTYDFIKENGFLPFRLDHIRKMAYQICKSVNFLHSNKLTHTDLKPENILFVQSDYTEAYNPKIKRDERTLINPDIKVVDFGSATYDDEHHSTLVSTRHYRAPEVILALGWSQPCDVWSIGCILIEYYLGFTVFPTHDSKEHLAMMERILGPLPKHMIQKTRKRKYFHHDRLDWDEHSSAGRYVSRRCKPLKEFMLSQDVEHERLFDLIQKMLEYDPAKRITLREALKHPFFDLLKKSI
Summary of the method: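 CLK1 was assayed with RS peptide substrate at 100 µM ATP.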

[5] = Antimigratory activity in patient-derived RN1 cells assessed as velocity of migration at 1 uM measured up to 20 hrs by wound scratch assay (reference value: 937 to 1174 micrometer/hr); type: functional, Homo sapiens; summary of the method: as §2
[6] = molecular target: T1, Dual specificity tyrosine-phosphorylation-regulated kinase 1B (Homo sapiens, UniProt Q9Y463); experiment: Inhibition of DYRK1B (unknown origin) using woodtide as substrate after 40 mins in presence of [gamma-33P]ATP by microbeta scintillation counting
Target sequence in this assay (Q9Y463 whole entry): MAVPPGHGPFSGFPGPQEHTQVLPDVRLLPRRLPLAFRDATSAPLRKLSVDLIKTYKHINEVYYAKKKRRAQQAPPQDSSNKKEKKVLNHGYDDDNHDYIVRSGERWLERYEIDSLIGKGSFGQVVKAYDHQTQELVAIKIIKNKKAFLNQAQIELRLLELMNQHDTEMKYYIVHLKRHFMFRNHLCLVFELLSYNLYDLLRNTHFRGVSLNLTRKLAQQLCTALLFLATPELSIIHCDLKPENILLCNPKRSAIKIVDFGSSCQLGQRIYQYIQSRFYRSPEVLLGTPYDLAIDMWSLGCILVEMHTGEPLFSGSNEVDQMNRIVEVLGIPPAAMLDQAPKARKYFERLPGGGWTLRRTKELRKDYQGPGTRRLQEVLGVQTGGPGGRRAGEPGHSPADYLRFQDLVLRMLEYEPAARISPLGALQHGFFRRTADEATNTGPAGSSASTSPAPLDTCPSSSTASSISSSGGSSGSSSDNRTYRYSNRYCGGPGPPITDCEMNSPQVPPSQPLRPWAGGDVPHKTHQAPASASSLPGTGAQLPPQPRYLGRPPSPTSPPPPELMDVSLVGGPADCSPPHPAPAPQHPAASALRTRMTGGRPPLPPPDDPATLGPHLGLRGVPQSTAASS

[7] = test system: A 172; experiment: Antimigratory activity in human A172 cells assessed as velocity of migration at 5 uM measured up to 20 hrs by wound scratch assay (reference value: 2650 to 3123 micrometer/hr); type: functional; summary of the method: as §2
[8] = molecular target: T2, Dual specificity tyrosine-phosphorylation-regulated kinase 1A (Homo sapiens, UniProt Q13627); experiment: Stabilization of DYRK1A in human U251 cell lysate at 10 uM preincubated for 1 hr followed by incubation at 40 to 70 degreeC for 3 mins by cellular thermal shift assay
[9] = molecular target: T3, Dual specificity tyrosine-phosphorylation-regulated kinase 2 (Homo sapiens, UniProt Q92630); experiment: Inhibition of DYRK2 (unknown origin) using woodtide as substrate after 40 mins in presence of [gamma-33P]ATP by microbeta scintillation counting
T3 sequence (Q92630 whole entry): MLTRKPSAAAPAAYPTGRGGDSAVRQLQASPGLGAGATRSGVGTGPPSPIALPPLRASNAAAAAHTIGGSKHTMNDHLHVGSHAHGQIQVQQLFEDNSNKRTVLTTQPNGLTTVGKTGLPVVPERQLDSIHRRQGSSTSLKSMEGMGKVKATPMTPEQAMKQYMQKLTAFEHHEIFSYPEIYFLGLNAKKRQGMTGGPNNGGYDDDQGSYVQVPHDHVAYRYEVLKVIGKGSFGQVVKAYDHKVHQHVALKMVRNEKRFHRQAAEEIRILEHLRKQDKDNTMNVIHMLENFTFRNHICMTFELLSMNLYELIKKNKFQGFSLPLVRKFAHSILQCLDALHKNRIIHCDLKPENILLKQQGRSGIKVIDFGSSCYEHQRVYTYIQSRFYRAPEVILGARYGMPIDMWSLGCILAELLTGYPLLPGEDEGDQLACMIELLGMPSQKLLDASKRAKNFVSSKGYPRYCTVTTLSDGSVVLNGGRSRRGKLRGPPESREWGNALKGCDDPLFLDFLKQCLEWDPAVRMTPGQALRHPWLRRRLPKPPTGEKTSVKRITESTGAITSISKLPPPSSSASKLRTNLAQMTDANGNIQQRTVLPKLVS

[10] = test system: A 172; experiment: Antimigratory activity in human A172 cells assessed as velocity of migration at 10 uM measured up to 20 hrs by wound scratch assay (reference value: 2650 to 3123 micrometer/hr); type: functional; summary of the method: as §2
[11] = molecular target: T1, Dual specificity tyrosine-phosphorylation-regulated kinase 1B; experiment: Stabilization of DYRK1B in human U251 cell lysate at 10 uM preincubated for 1 hr followed by incubation at 40 to 70 degreeC for 3 mins by cellular thermal shift assay
Target sequence in this assay (Q9Y463 whole entry, looked up): as the sequence (Q9Y463 whole entry) above

[12] = test system: U-251; experiment: Antimigratory activity in human U251 cells assessed as velocity of migration at 10 uM measured up to 20 hrs by wound scratch assay (reference value: 2159 to 2653 micrometer/hr); type: functional; summary of the method: as §2
[13] = Antimigratory activity in patient-derived RN1 cells assessed as velocity of migration at 5 uM measured up to 20 hrs by wound scratch assay (reference value: 937 to 1174 micrometer/hr); type: functional, Homo sapiens; summary of the method: as §2
[14] = Cytotoxicity against patient-derived SJH1 cells assessed as reduction in cell viability after 3 days by Alamar blue assay; type: functional, cell-based; conditions: Homo sapiens, SJH1, 72 h; summary of the method: as §1
[15] = test system: A 172; experiment: Antiinvasive activity in human A172 cells measured up to 20 hrs by matrigel assay; type: functional, cell-based
[16] = test system: U-251; experiment: Antimigratory activity in human U251 cells assessed as velocity of migration at 1 uM measured up to 20 hrs by wound scratch assay (reference value: 2159 to 2653 micrometer/hr); type: functional; summary of the method: as §2
[17] = Antimigratory activity in patient-derived RN1 cells at 5 uM measured up to 20 hrs by wound scratch assay; type: functional; conditions: Homo sapiens, RN1, 20 h; summary of the method: as §2
[18] = test system: U-251; experiment: Antimigratory activity in human U251 cells assessed as velocity of migration at 5 uM measured up to 20 hrs by wound scratch assay (reference value: 2159 to 2653 micrometer/hr); type: functional; summary of the method: as §2
[19] = test system: A 172; experiment: Cytotoxicity against human A172 cells assessed as reduction in cell viability after 3 days by Alamar blue assay; type: functional, cell-based; conditions: A 172, 72 h
[20] = test system: A 172; experiment: Antimigratory activity in human A172 cells at 5 uM measured up to 20 hrs by wound scratch assay; type: functional; conditions: A 172, 20 h; summary of the method: as §2
[21] = Cytotoxicity against patient-derived WK1 cells assessed as reduction in cell viability after 5 days by Alamar blue assay; type: functional, cell-based; conditions: Homo sapiens, WK1, 120 h; summary of the method: as §1
[22] = test system: A 172; experiment: Antiinvasive activity in human A172 cells assessed as velocity of invasion at 10 uM measured up to 20 hrs by matrigel assay (reference value: 2659 to 3047 micrometer/hr); type: functional
[23] = species: Homo sapiens; experiment: Inhibition of tubulin (unknown origin) polymerization
[24] = molecular target: T2, Dual specificity tyrosine-phosphorylation-regulated kinase 1A; experiment: Inhibition of DYRK1A (unknown origin) using woodtide as substrate after 10 mins in presence of [gamma-33P]ATP by microbeta scintillation counting
[25] = test system: U-251; experiment: Antiinvasive activity in human U251 cells assessed as velocity of invasion at 10 uM measured up to 20 hrs by matrigel assay (reference value: 1151 to 1710 micrometer/hr); type: functional
[26] = test system: U-251; experiment: Antiinvasive activity in human U251 cells assessed as velocity of invasion at 1 uM measured up to 20 hrs by matrigel assay (reference value: 1151 to 1710 micrometer/hr); type: functional
[27] = test system: A 172; experiment: Antiinvasive activity in human A172 cells assessed as velocity of invasion at 1 uM measured up to 20 hrs by matrigel assay (reference value: 2659 to 3047 micrometer/hr); type: functional
[28] = test system: A 172; experiment: Antiinvasive activity in human A172 cells assessed as velocity of invasion at 5 uM measured up to 20 hrs by matrigel assay (reference value: 2659 to 3047 micrometer/hr); type: functional

IC50 [4]: 34 nM
IC50 [6]: 32 nM
Activity [8]: Active
IC50 [9]: 567 nM
Activity [11]: Active
inhibition [23]: inactive
IC50 [24]: 43 nM
Structure (SMILES): Nc1ccc(-c2cnc3[nH]cc(-c4ccc(O)cc4)c3c2)cc1
EC50 [1]: 1100 nM
inhibition at 5 µM [2]: > 75%
inhibition [3]: Dose-dependent effect
Activity [5]: 355 um/hr
Activity [7]: 728 um/hr
Activity [10]: 131 um/hr
Activity [12]: 129 um/hr
Activity [13]: 118 um/hr
EC50 [14]: 3200 nM
inhibition [15]: Dose-dependent effect
Activity [16]: 1247 um/hr
inhibition at 5 µM [17]: > 75%
Activity [18]: 127 um/hr
EC50 [19]: 1600 to 4600 nM
inhibition at 5 µM [20]: > 75%
EC50 [21]: 900 nM
Activity [22]: 714 um/hr
Activity [25]: -149 um/hr
Activity [26]: 1139 um/hr
Activity [27]: 2675 um/hr
Activity [28]: 1538 um/hr
